We go through 3 compounds from paper PMC6430656 (Cell chemical biology, 2018).

Where two headings read alike, the source gives them in different places.

For orientation: EC50 means the concentration that produces a half-maximal response. One may read the IC50 as the concentration that inhibits the measured activity by half.

The subject of data set [1] is HuH7 cells. Nature of the data set: HuH7 hepatoma cell viability. The format is cell-based.
Data set [2] deals with HsTAK1. To be noted: ref Totzke et al., 2017, cited from earlier work.
Data set [3] deals with PfPK9 (Plasmodium falciparum, UniProt Q8IEG4). Briefly: ATP-competitive binding assay, GFP-PfPK9 on ATP-sepharose resin. The following applies: for relative PfPK9 binding compared to negative DMSO control: takinib analog screen at 250 and 500 μM.
Data set [4] relates to P. berghei parasite load in HuH7 cells. Nature of the data set: P. berghei liver stage parasite load in HuH7 cells. The format is cell-based, Plasmodium berghei. The method, boiled down: (§1)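 Hepatoma cells were seeded with test compound (0–100 μM) before infection with 3,000 P. berghei ANKA sporozoites: 15,000 cells/well for HepG2 and 8,000 for HuH7. For HepG2, compound was also added at 0 or 4 hpi. Parasite load was read by luciferase luminescence at 45 h and normalised to 1% DMSO. EC50 came from a variable-slope four-parameter fit, mean ± SEM of n ≥4.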

For data set [5], the target named is PfPK5 (Plasmodium falciparum, UniProt P61075). Briefly: KINOMEScan affinity for PfPK5. Type of data set: binding.
Data set [6] deals with PfCDPK1 (Plasmodium falciparum, UniProt P62344). Briefly: KINOMEScan affinity for PfCDPK1. Type of data set: binding.
The test system of data set [7] is P. berghei EEFs in HuH7 cells. Nature of the data set: Immunofluorescence analysis of P. berghei EEFs in HuH7 cells. Type of data set: cell-based, Plasmodium berghei.
Data set [8] relates to K63-linked ubiquitin in P. falciparum. The format is cell-based, Plasmodium falciparum. To be noted: for K63-linked protein ubiquitination (band intensities relative to DMSO): 30 μM, 24 hrs, ring stage P. falciparum 3D7. In outline:
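P. falciparum 3D7 was cultured in RPMI/AlbuMAX II at pH 7.2, 37 °C, under 3% O2, and sorbitol-synchronised. Ring stages (10 h post-reinvasion; 10% parasitemia, 1% haematocrit) were treated 24 h with test compound (30 μM, or 0.001–100 μM) or ≤0.1% DMSO. Cells were saponin-lysed and sonicated, then blotted with anti-K63-linkage ubiquitin, with anti-K48 ubiquitin as control and actin as loading control. Total band intensity was quantified across 2–3 independent experiments.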

The nature of data set [9]: Solubility. The format is physicochemical.
Data set [10] relates to HsIRAK4. To be noted: read-out: IC50 HsIRAK4; ref Totzke et al., 2017; cited from earlier work.
For data set [11], the system named is HepG2 cells. Nature of the data set: HepG2 hepatoma cell viability. The format is cell-based. The method, boiled down:
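HepG2 cells (15,000/well) were seeded with test compound, then infected with 3,000 P. berghei ANKA sporozoites. Viability was measured after 45 h in the same wells as the parasite-load read-out, using a fluorescence protease-activity assay (an ATP luminescence assay is also described). Signal was normalised to 1% DMSO, and ≥50% loss of viability was the exclusion threshold.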

For data set [12], the system named is blood stage P. falciparum parasites. Briefly: Inhibition of blood stage P. falciparum parasites. The format is cell-based, Plasmodium falciparum. The following applies: 100 μM.
In data set [13] the test system is HsIRAK1. The following applies: read-out: IC50 HsIRAK1; ref Totzke et al., 2017; cited from earlier work.
Data set [14] has as its system P. berghei parasite load in HepG2 cells. Nature of the data set: P. berghei liver stage parasite load in HepG2 cells. The format is cell-based. The following applies: Plasmodium berghei, HepG2, read-out: EC50 P. berghei parasite load, HepG2 cells. In outline:
as §1

Chain of PfPK5 (P61075 whole entry): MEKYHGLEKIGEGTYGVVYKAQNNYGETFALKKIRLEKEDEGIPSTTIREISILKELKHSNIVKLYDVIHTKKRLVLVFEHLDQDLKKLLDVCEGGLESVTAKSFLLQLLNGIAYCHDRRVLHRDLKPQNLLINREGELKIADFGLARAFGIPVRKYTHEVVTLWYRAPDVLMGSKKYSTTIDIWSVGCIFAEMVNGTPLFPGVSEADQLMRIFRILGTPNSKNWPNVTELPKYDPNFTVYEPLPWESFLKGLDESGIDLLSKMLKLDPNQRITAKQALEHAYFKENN
Chain of PfCDPK1 (P62344 whole entry): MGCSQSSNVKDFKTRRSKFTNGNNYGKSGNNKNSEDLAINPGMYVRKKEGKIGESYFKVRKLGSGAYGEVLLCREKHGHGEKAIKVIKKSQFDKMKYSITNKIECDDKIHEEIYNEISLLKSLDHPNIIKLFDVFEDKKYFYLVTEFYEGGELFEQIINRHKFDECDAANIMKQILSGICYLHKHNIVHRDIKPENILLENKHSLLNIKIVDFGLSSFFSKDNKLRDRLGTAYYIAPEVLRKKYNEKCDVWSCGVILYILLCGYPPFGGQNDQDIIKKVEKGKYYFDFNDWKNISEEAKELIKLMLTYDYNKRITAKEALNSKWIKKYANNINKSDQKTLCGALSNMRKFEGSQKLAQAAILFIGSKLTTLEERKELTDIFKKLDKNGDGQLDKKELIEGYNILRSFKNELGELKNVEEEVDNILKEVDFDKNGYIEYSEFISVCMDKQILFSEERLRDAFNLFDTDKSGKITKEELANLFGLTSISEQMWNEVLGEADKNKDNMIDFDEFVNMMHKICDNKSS

`CCCn1c(NC(=O)c2cccc(C(=O)O)c2)nc2ccccc21` [HS220]: in [1], the “change in HuH7 viability upon treatment” value is on record as “no significant change”. Besides, the “decrease of cell viability” value in data set [1] (HuH7, any concentration tested) was at most 30%. The “HsTAK1 inhibition, fold less potent than takinib” value in [2] (HS220 vs takinib) is 160,000 fold. Also, the “effect on HsTAK1 activity” value in data set [2] is on record as “little or no effect”. Further, in data set [3] (HS220 vs takinib), the “PfPK9 binding affinity, fold less potent than takinib” value was 8.9 fold. In addition, the Kd is 4.1 ± 0.8 µM in data set [3] (read-out: Kd(app) PfPK9 binding, converted from EC50, dose-response 0–500 μM); over 30 µM in data set [5] (read-out: Kd PfPK5, tested up to 30 μM, KINOMEScan); over 30 µM in data set [6] (read-out: Kd PfCDPK1, tested up to 30 μM, KINOMEScan). In [3], the “relative PfPK9 binding compared to negative DMSO control” value is over 3 fold. Further, the EC50 in data set [4] (read-out: EC50 P. berghei parasite load, HuH7 cells) came to 43 ± 3.8 µM. Also, the “number of EEFs” value in data set [7] (30 μM, 0–48 hpi) was “did not change”; in data set [7] (100 μM, 0–48 hpi), “decreased”. For the same compound, the EEF size entry in data set [7] (30 μM, 0–48 hpi, vs DMSO) is given as “significantly increased”; in data set [7] (100 μM, 0–48 hpi) it was “not affected”. Besides, in [8], the “K63-linked protein ubiquitination (band intensities relative to DMSO)” value is recorded as “decrease”.
With `NC(=O)c1cccc(C(=O)Nc2nc3ccccc3s2)c1` [HS230], the solubility entry in data set [9] is given as “poor”. Besides, the “effect on HsTAK1 activity” value in [2] is on record as “little or no effect”. The “relative PfPK9 binding compared to negative DMSO control” value in [3] was over 3 fold.
For the compound `CCCn1/c(=N/C(=O)c2cccc(C(N)=O)c2)[nH]c2ccccc21` [takinib], the “decrease of cell viability” value in [1] (HuH7, tested up to 200 μM) is at most 40%; in [11] (HepG2, tested up to 200 μM) it was at most 40%. Also, the IC50 in data set [10] is 0.12 µM; in data set [2] (read-out: IC50 HsTAK1), 0.0095 µM; in data set [13], 0.39 µM. In addition, the “decrease of HepG2 viability” value in [11] (30 μM, relative to DMSO) is listed as at most 50%. Also, the “inhibition of blood stage P. falciparum parasites” value in data set [12] is reported as “inhibits”. Moreover, the figures for the Kd in data set [3], in data set [5] and in data set [6] were 0.46 ± 0.1 µM, over 30 µM and over 30 µM, respectively. Moreover, the 50% effective concentration (EC50) stood at 7.3 ± 0.99 µM in data set [4] (Plasmodium berghei, Huh-7, read-out: EC50 P. berghei parasite load) and 6.7 ± 1.3 µM in data set [14]. The EEF size entry in [7] (10 μM, 0–24, 24–48 and 0–48 hpi, vs DMSO) is on record as “significantly increased”; in [7] (30 μM, 0–24 hpi or 24–48 hpi), “increased”. In [7] (10 μM, all time periods), the “number of EEFs (infected cells)” value is “not affected”. Besides, the “number of EEFs” value in [7] (30 μM, 0–24 hpi or 0–48 hpi) is on record as “decreased”. Further, in data set [8], the “K63-linked protein ubiquitination (band intensities relative to DMSO)” value is on record as “decreased”. The “K63-linked ubiquitin signal (total intensity of all bands)” value in data set [8] (30 and 100 μM) is on record as “significantly decreased”. In data set [8] (dose-response 0.001–100 μM), the “K48-linked ubiquitin signal (control)” value was “no change”.
